Assay results from ChEMBL document CHEMBL1125826, “Synthesis and biological activity of 5-amino- and 5-hydroxyquinolones, and the overwhelming influence of the remote N1-substituent in determining the structure-activity relationship” (1991).
Converted amounts (≈) assume the structure as drawn.

Columns and labels:
Type in all cases: functional
[1] = biological target: DNA gyrase (Escherichia coli) (UniProt P0AES6+P0AES4); assay: Minimum inhibitory concentration against Escherichia coli DNA-gyrase in supercoiling assay
Enterobacter cloacae = assay: Antibacterial activity was determined against gram negative organism, Enterobacter cloacae MA2646; details: Enterobacter cloacae; read-out: MIC
Escherichia coli [2] = assay: Antibacterial activity was determined against gram negative organism, Escherichia coli vogel; details: Escherichia coli; read-out: MIC
Procedure, shortened: (§1)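 MIC (µg/mL) by standard microtitration against a panel of 10 Gram-positive and Gram-negative organisms; values averaged from multiple experiments.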

Escherichia coli [3] = assay: The in vivo potency was determined in female charles river CD-1 mice infected with Escherichia coli after peroral administration; details: for ED50: Escherichia coli, po, read-out: PD50
Procedure, shortened: (§2)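 Acute lethal systemic infection in female CD-1 mice, 16 mice per route; single dose given orally by gavage at the time of challenge; median protective dose (PD50, mg/kg) determined.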

Escherichia coli [4] = assay: The in vivo potency was determined in female charles river CD-1 mice infected with Escherichia coli after sc administration; details: Escherichia coli, sc; read-out: PD50
Procedure, shortened: (§3)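 Acute lethal systemic infection in female CD-1 mice, 16 mice per route; single subcutaneous dose given at the time of challenge; median protective dose (PD50, mg/kg) determined.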

Bacteria [5] = assay: MIC ratio measured as the mean MICs of gram-negative bacteria
Procedure, shortened: (§4)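 Geometric mean of the microtitration MICs (µg/mL) over the Gram-negative organisms, and separately over the Gram-positive organisms, of the 10-strain panel; individual MICs averaged from multiple experiments.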

Bacteria [6] = assay: MIC ratio measured as the mean MICs of gram-positive bacteria; procedure, shortened: as §4
Klebsiella pneumoniae = assay: Antibacterial activity was determined against gram negative organism, Klebsiella pneumoniae MGH-2; details: Klebsiella pneumoniae; read-out: MIC; procedure, shortened: as §1
Streptococcus pyogenes [7] = assay: The in vivo potency was determined in female charles river CD-1 mice infected with Streptococcus pyogenes after peroral administration; details: Streptococcus pyogenes, po; read-out: PD50; procedure, shortened: as §2
Streptococcus pyogenes [8] = assay: The in vivo potency was determined in female charles river CD-1 mice infected with Streptococcus pyogenes after sc administration; details: Streptococcus pyogenes, sc; read-out: PD50; procedure, shortened: as §3
Pseudomonas aeruginosa = assay: Antibacterial activity was determined against gram negative organism, Pseudomonas aeruginosa UI-18; details: Pseudomonas aeruginosa; read-out: MIC; procedure, shortened: as §1
Bacteria [9] = assay: Antibacterial activity was determined against gram negative organism, Providencia rettgeri. M1771; details: Bacteria; read-out: MIC; procedure, shortened: as §1
Staphylococcus aureus [10] = assay: Antibacterial activity was determined against gram positive organism, Staphylococcus aureus H228; details: Staphylococcus aureus; read-out: MIC; procedure, shortened: as §1
Streptococcus pneumoniae = assay: Antibacterial activity was determined against gram positive organism, Streptococcus pneumoniae SV-1; details: Streptococcus pneumoniae; read-out: MIC; procedure, shortened: as §1
Enterococcus faecalis = assay: Antibacterial activity was determined against gram positive organism, Streptococcus faecalis MGH-2; details: Enterococcus faecalis; read-out: MIC; procedure, shortened: as §1
Staphylococcus aureus [11] = assay: Antibacterial activity was determined against gram positive organism, Staphylococcus aureus UC76; procedure, shortened: as §1
Streptococcus pyogenes [12] = assay: Antibacterial activity was determined against gram positive organism, Streptococcus pyogenes C203; details: Streptococcus pyogenes; read-out: MIC; procedure, shortened: as §1
[13] = Staphylococcus aureus, read-out: MIC

SMILES	MIC [1] [µg/mL]	MIC (Enterobacter cloacae) [µg/mL]	MIC (Escherichia coli [2]) [µg/mL]	ED50 (Escherichia coli [3]) [mg/kg]	ED50 (Escherichia coli [4]) [mg/kg]	Geometric mean MIC over Gram-negative bacteria (µg/mL) (Bacteria [5])	Geometric mean MIC over Gram-positive bacteria (µg/mL) (Bacteria [6])	MIC (Klebsiella pneumoniae) [µg/mL]	ED50 (Streptococcus pyogenes [7]) [mg/kg]	ED50 (Streptococcus pyogenes [8]) [mg/kg]	MIC (Pseudomonas aeruginosa) [µg/mL]	MIC (Bacteria [9]) [µg/mL]	MIC (Staphylococcus aureus [10]) [µg/mL]	MIC (Streptococcus pneumoniae) [µg/mL]	MIC (Enterococcus faecalis) [µg/mL]	MIC (Staphylococcus aureus [11]; [13]) [µg/mL]	MIC (Streptococcus pyogenes [12]) [µg/mL]	PD50 (Escherichia coli [3]) [mg/kg]	MIC (Staphylococcus aureus [11]) [µg/mL]
CC1CN(c2cc3c(cc2F)c(=O)c(C(=O)O)cn3C2CC2)CC(C)N1 (configuration not stated)	1 (≈ 2.78 µM)	0.025 (≈ 0.0696 µM)	0.025 (≈ 0.0696 µM)	0.7	0.4	0.076	0.15	0.05 (≈ 0.139 µM)	15	12	0.4 (≈ 1.11 µM)	0.2 (≈ 0.556 µM)	0.2 (≈ 0.556 µM)	0.2 (≈ 0.556 µM)	0.2 (≈ 0.556 µM)	0.05 (≈ 0.139 µM)	0.2 (≈ 0.556 µM)	–	–
NC1CCN(c2cc3c(c(O)c2F)c(=O)c(C(=O)O)cn3C2CC2)C1 (configuration not stated)	1 (≈ 2.88 µM)	0.025 (≈ 0.072 µM)	0.013 (≈ 0.0374 µM)	3	0.4	0.038	0.066	0.025 (≈ 0.072 µM)	–	–	0.2 (≈ 0.576 µM)	0.05 (≈ 0.144 µM)	0.1 (≈ 0.288 µM)	0.05 (≈ 0.144 µM)	0.2 (≈ 0.576 µM)	0.013 (≈ 0.0374 µM)	0.1 (≈ 0.288 µM)	–	–
CC1CN(c2c(F)cc3c(=O)c(C(=O)O)cn(C4CC4)c3c2F)CC(C)N1 (configuration not stated)	2.5 (≈ 6.62 µM)	0.05 (≈ 0.132 µM)	0.05 (≈ 0.132 µM)	–	0.4	0.11	0.23	0.1 (≈ 0.265 µM)	–	–	0.4 (≈ 1.06 µM)	0.2 (≈ 0.53 µM)	0.2 (≈ 0.53 µM)	0.4 (≈ 1.06 µM)	0.4 (≈ 1.06 µM)	0.05 (≈ 0.132 µM)	0.4 (≈ 1.06 µM)	0.8	–
CC1CN(c2c(F)cc3c(=O)c(C(=O)O)cn(C4CC4)c3c2F)CCN1 (configuration not stated)	1 (≈ 2.75 µM)	0.05 (≈ 0.138 µM)	0.025 (≈ 0.0688 µM)	0.8	0.4	0.066	0.26	0.025 (≈ 0.0688 µM)	–	–	0.4 (≈ 1.1 µM)	0.1 (≈ 0.275 µM)	0.2 (≈ 0.55 µM)	0.4 (≈ 1.1 µM)	0.4 (≈ 1.1 µM)	0.1 (≈ 0.275 µM)	0.4 (≈ 1.1 µM)	–	–
Nc1c(F)c(N2CCNCC2)c(Cl)c2c1c(=O)c(C(=O)O)cn2C1CC1	1 (≈ 2.63 µM)	0.025 (≈ 0.0657 µM)	0.025 (≈ 0.0657 µM)	2	0.5	0.076	0.087	0.05 (≈ 0.131 µM)	26	10	0.8 (≈ 2.1 µM)	0.1 (≈ 0.263 µM)	0.1 (≈ 0.263 µM)	0.1 (≈ 0.263 µM)	0.1 (≈ 0.263 µM)	0.025 (≈ 0.0657 µM)	0.2 (≈ 0.525 µM)	–	–
O=C(O)c1cn(C2CC2)c2cc(N3CCNCC3)c(F)c(O)c2c1=O	1 (≈ 2.88 µM)	0.05 (≈ 0.144 µM)	0.025 (≈ 0.072 µM)	3	0.1	–	–	0.1 (≈ 0.288 µM)	–	–	0.4 (≈ 1.15 µM)	0.1 (≈ 0.288 µM)	3.1 (≈ 8.92 µM)	0.8 (≈ 2.3 µM)	0.8 (≈ 2.3 µM)	0.2 (≈ 0.576 µM)	0.4 (≈ 1.15 µM)	–	–
CCNCC1CCN(c2c(F)c(N)c3c(=O)c(C(=O)O)cn(C4CC4)c3c2Cl)C1 (configuration not stated)	1 (≈ 2.36 µM)	0.2 (≈ 0.473 µM)	0.1 (≈ 0.236 µM)	32	3	–	–	0.4 (≈ 0.946 µM)	31	4	1.6 (≈ 3.78 µM)	0.8 (≈ 1.89 µM)	0.1 (≈ 0.236 µM)	0.025 (≈ 0.0591 µM)	0.1 (≈ 0.236 µM)	–	0.025 (≈ 0.0591 µM)	–	0.025 (≈ 0.0591 µM)
CCNCC1CCN(c2c(F)cc3c(=O)c(C(=O)O)cn4c3c2OCC4C)C1 (configuration not stated)	0.5 (≈ 1.28 µM)	0.2 (≈ 0.514 µM)	0.2 (≈ 0.514 µM)	> 100	11	0.4	0.057	0.4 (≈ 1.03 µM)	–	–	0.8 (≈ 2.05 µM)	0.8 (≈ 2.05 µM)	0.2 (≈ 0.514 µM)	0.1 (≈ 0.257 µM)	0.1 (≈ 0.257 µM)	0.025 (≈ 0.0642 µM)	0.013 (≈ 0.0334 µM)	–	–
CCNCC1CCN(c2c(F)cc3c(=O)c(C(=O)O)cn(C4CC4)c3c2Cl)C1 (configuration not stated)	0.25 (≈ 0.613 µM)	0.05 (≈ 0.123 µM)	0.05 (≈ 0.123 µM)	4	1	0.13	0.006	0.1 (≈ 0.245 µM)	–	–	0.8 (≈ 1.96 µM)	0.2 (≈ 0.49 µM)	0.013 (≈ 0.0319 µM)	0.003 (≈ 0.00736 µM)	0.013 (≈ 0.0319 µM)	0.003 (≈ 0.00736 µM)	0.006 (≈ 0.0147 µM)	–	–
